We go through two compounds from ChEMBL document CHEMBL4373708 (J Med Chem, 2019).

A short description of data set [1]: Cmax in mouse at 10 mg/kg, ip by LC-MS analysis. It counts as ADME, organism-based. Set-up: dose 10 mg/kg, route intraperitoneal. The note with it: in vivo. The method, boiled down: (§1)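 Single intraperitoneal or oral dose in mice at 5 mg/kg (vehicle: saline with 5% DMSO and 10% Kolliphor HS 15) or 10 mg/kg (vehicle: PBS with 5% DMSO and 20% (2-hydroxypropyl)-β-cyclodextrin). Blood taken by retroorbital puncture at set times, serum separated by centrifugation at 4000 g for 20 min at 24 °C, compound quantified by LC/MS.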

The nature of data set [2]: AUC in mouse at 10 mg/kg, ip by LC-MS analysis. It counts as ADME, organism-based. The following applies: in vivo. The method, boiled down:
as §1

A short description of data set [3]: AUC in mouse at 10 mg/kg, po by LC-MS analysis. It counts as ADME, organism-based. The following applies: in vivo. The method, boiled down: as §1
The nature of data set [4]: Toxicity in CD-1 mouse assessed as effect on fecal pellet number at 10 mg/kg, po administered via gavage for 1 hr. It is filed as organism-based. The following applies: in vivo. The method, boiled down:
(§2)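 Female CD1 mice aged 8–10 weeks without loperamide: 10 mg/kg compound or vehicle (PBS with 5% DMSO and 20% (2-hydroxypropyl)-β-cyclodextrin) by gavage, 1 h before ip injection of loperamide vehicle (5% ethanol in PBS). Mice were caged singly in metabolic cages and stool collected 3 h for weight, pellet count and water content (dried 80 °C, 24 h).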

Data set [5] in a line: Tmax in mouse at 10 mg/kg, po by LC-MS analysis. The following applies: in vivo. It counts as ADME, organism-based. The method, boiled down: as §1
Data set [6] in a line: Toxicity in CD-1 mouse assessed as effect on stool weight at 10 mg/kg, po administered via gavage for 1 hr. It counts as organism-based. The following applies: in vivo. The method, boiled down:
as §2

A short description of data set [7]: Cmax in mouse at 10 mg/kg, po by LC-MS analysis. It counts as ADME, organism-based. The note with it: in vivo. Set-up: dose 10 mg/kg, route oral. The method, boiled down: as §1
The test system of data set [8] is Mus musculus. Nature of the data set: Anti-absorptive activity in loperamide-induced CD-1 mouse model of constipation assessed as improvement in stool water content at 3 mg/kg, po administered via gavage for 1 hr prior to loperamide challenge and measured after 3 hrs. It counts as functional, organism-based. The method, boiled down: (§3)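 Mice were held singly in metabolic cages with food and water. Stool was collected 3 h for weight and pellet count; water content = (wet−dry)/wet after drying 24 h at 80 °C. 5-8 mice/group, one-way ANOVA with Newman-Keuls.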

The test system of data set [9] is Mus musculus. Nature of the data set: Anti-absorptive activity in loperamide-induced CD-1 mouse model of constipation assessed as improvement in stool weight at 3 mg/kg, po administered via gavage for 1 hr prior to loperamide challenge and measured after 3 hrs. It counts as functional, organism-based. The method, boiled down:
as §3

In data set [10] the target is T1, Pendrin (Mus musculus) (UniProt Q9R155).
T1 sequence (whole entry): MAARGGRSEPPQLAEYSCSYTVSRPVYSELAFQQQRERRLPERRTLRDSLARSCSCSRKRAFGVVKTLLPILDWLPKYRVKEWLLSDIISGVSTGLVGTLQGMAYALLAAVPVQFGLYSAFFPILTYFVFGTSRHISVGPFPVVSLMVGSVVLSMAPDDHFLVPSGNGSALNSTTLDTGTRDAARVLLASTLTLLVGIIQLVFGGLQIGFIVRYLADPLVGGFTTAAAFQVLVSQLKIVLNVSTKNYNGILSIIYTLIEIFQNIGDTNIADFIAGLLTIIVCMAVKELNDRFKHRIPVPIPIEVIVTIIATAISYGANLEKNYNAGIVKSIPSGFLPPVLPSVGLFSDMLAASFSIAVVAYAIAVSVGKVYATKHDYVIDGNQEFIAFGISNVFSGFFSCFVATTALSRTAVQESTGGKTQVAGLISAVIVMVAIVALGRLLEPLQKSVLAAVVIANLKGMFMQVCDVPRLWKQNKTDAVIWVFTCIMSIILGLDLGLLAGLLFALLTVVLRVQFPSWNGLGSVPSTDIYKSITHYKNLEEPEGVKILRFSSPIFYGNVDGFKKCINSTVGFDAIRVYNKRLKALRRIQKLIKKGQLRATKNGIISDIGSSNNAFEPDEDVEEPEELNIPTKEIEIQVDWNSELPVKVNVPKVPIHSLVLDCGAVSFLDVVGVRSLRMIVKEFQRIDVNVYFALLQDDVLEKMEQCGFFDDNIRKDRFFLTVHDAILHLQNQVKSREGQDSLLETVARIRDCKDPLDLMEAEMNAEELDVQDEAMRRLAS
Nature of the data set: Inhibition of mouse slc26a4 expressed in FRT cells co-expressing EYFP-H148Q/I152L/F46L assessed as reduction in protein-mediated chloride/iodide exchange at 10 uM preincubated for 10 mins followed by NaI-substituted PBS addition and measured by YFP-based fluorescence assay. It counts as cell-based. The method, boiled down: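 FRT cells expressing the given slc26 transporter plus EYFP-H148Q/I152L/F46L were preincubated 10 min with 0 or 10 µM compound in PBS. Iodide-substituted PBS was then added (140 mM NaCl replaced by NaI). The rate of YFP fluorescence quenching gave chloride/iodide exchange.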

The subject of data set [11] is Mus musculus. Nature of the data set: Anti-absorptive activity in loperamide-induced CD-1 mouse model of constipation assessed as stool hydration at 1 mg/kg, po administered via gavage for 1 hr prior to loperamide challenge and measured after 3 hrs relative to control. It counts as functional. The method, boiled down:
as §3

A short description of data set [12]: Drug level in mouse serum at 10 mg/kg, po or ip measured after 72 hrs by LC-MS analysis. The note with it: read-out: Drug uptake. It is filed as ADME, organism-based. The method, boiled down: as §1
A short description of data set [13]: Toxicity in CD-1 mouse assessed as effect on stool water content at 10 mg/kg, po administered via gavage for 1 hr. It counts as organism-based. The following applies: in vivo. The method, boiled down:
as §2

Data set [14] has as its system Mus musculus. The data set can be described thus: Anti-absorptive activity in loperamide-induced CD-1 mouse model of constipation assessed as improvement in fecal pellet number at 3 mg/kg, po administered via gavage for 1 hr prior to loperamide challenge and measured after 3 hrs. It is filed as functional, organism-based. The method, boiled down: as §3
Data set [15] in a line: Tmax in mouse at 10 mg/kg, ip by LC-MS analysis. It is filed as ADME, organism-based. The following applies: in vivo. The method, boiled down: as §1
The test system of data set [16] is Mus musculus. The data set can be described thus: Anti-absorptive activity in loperamide-induced CD-1 mouse model of constipation assessed as improvement in fecal pellet number at 5 mg/kg, po administered via gavage for 1 hr prior to loperamide challenge and measured after 3 hrs. It counts as functional, organism-based. The method, boiled down: (§4)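 Female CD1 mice aged 8–10 weeks were gavaged with 5 mg/kg compound or vehicle 1 h before ip loperamide (0.3 mg/kg in 5% ethanol/PBS). Mice were kept singly in metabolic cages and stool collected for 3 h. Total weight and pellet number were recorded; water content = (wet−dry)/wet after drying at 80 °C for 24 h. Mean ± S.E.M., 4-6 mice per group.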

Data set [17] in a line: Tmax in mouse at 5 mg/kg, po by LC-MS analysis. It counts as ADME, organism-based. The note with it: in vivo. The method, boiled down:
as §1

Data set [18] in a line: Cmax in mouse at 5 mg/kg, po by LC-MS analysis. It is filed as ADME, organism-based. Also on record: dose 5 mg/kg, route oral. The note with it: in vivo. The method, boiled down:
as §1

Data set [19] deals with Mus musculus. Nature of the data set: Anti-absorptive activity in loperamide-induced CD-1 mouse model of constipation assessed as improvement in stool weight at 5 mg/kg, po administered via gavage for 1 hr prior to loperamide challenge and measured after 3 hrs. It counts as functional, organism-based. The method, boiled down:
as §4

A short description of data set [20]: Tmax in mouse at 5 mg/kg, ip by LC-MS analysis. It is filed as ADME, organism-based. The note with it: in vivo. The method, boiled down:
as §1

Data set [21] is described as follows: AUC in mouse at 5 mg/kg, po by LC-MS analysis. It is filed as ADME, organism-based. The note with it: in vivo. The method, boiled down: as §1
The subject of data set [22] is Mus musculus. Nature of the data set: Anti-absorptive activity in loperamide-induced CD-1 mouse model of constipation assessed as improvement in stool water content at 5 mg/kg, po administered via gavage for 1 hr prior to loperamide challenge and measured after 3 hrs. It counts as functional, organism-based. The method, boiled down:
as §4

Data set [23] can be described thus: Cmax in mouse at 5 mg/kg, ip by LC-MS analysis. It counts as ADME, organism-based. Set-up: dose 5 mg/kg, route intraperitoneal. The following applies: in vivo. The method, boiled down:
as §1

The nature of data set [24]: AUC in mouse at 5 mg/kg, ip by LC-MS analysis. It counts as ADME, organism-based. The note with it: in vivo. The method, boiled down:
as §1

SMILES strings stand for the structures. Calls of active or inactive are those of the source. The calls are words filed in the database; no cut-off is given here. Some results are limits rather than exact numbers.

In the case of `Cc1c(CC(=O)O)c(=O)oc2c(C)c(OCc3cccc(I)c3)ccc12`, the Cmax (usually the highest concentration seen after dosing) in data set [1] was found to be 29.1 µM; in [7] it was 4.7 µM. The AUC (as a rule, concentration integrated over time) in [2] was determined as 331 µM·h; in data set [3], 130 µM·h. The Activity entry in [4] is given as “Non-Toxic”; in [6], “Non-Toxic”; in data set [11], over 50%; in data set [13], “Non-Toxic”. The Tmax (as a rule, the time from dosing to the highest level) amounted to 390 min in data set [5] and 30 min in data set [15]. The result in [8], in data set [9] and in [14] was Active. In addition, the inhibition result in data set [10] was “inactive”. In addition, in data set [12], the concentration at 72 h stood at 1 µM.

On to `Cc1c(CC(=O)O)c(=O)oc2c(C)c(OCc3cccc(C(F)(F)F)c3)ccc12`, for which the result in data set [16], in data set [19] and in data set [22] was Active. The Tmax in data set [17] and in [20] was 48 min throughout. Besides, the Cmax in [18] was 12.9 µM; in data set [23], 70.2 µM. Also, in [10], the inhibition entry was “inactive”. Further, the AUC in data set [21] was determined as 69 µM·h; in data set [24], 418 µM·h.
